Experimental data: ChEMBL document CHEMBL3862015, “Synthesis and biological evaluation of furocoumarin derivatives on melanin synthesis in murine B16 cells for the treatment of vitiligo” (2016)
Activity calls are given as the source filed them. The rule behind the calls is not given here.

What was measured:
B16-F10 [1] = experiment: Induction of melanin synthesis in mouse B16F10 cells at 50 uM after 48 hrs by spectrophotometric analysis relative to control; format: functional
How it was run: (§1)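 B16F10 cells in DMEM with 10% heat-inactivated FBS, penicillin/streptomycin, 37 °C, 5% CO2; 5 × 10^5 cells per well, allowed 24 h, then fresh medium with compound for 48 h. Cells washed in cold PBS, lysed in RIPA on ice 40 min, spun 10,000g 20 min; pellet dissolved in 1 M NaOH, 60 °C 2 h, A405, normalised to protein. Three experiments in duplicate.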

B16-F10 [2] = experiment: Induction of melanin synthesis in mouse B16F10 cells at 50 uM after 48 hrs by spectrophotometric analysis relative to 8-MOP; format: functional; how it was run: as §1

| SMILES | Activity (B16-F10 [1]) | fold change (FC) (B16-F10 [2]) |
| --- | --- | --- |
| Cc1oc2ccc3ccc(=O)oc3c2c1C | Active |  |
| O=c1ccc2cc3ccoc3cc2o1 | Active |  |
| O=c1cc(CO)c2cc3c(cc2o1)oc1ccccc13 | Active |  |
| O=Cc1cc(=O)oc2cc3oc4ccccc4c3cc12 | Active |  |
| Cc1cc(=O)oc2c1ccc1occ(C)c12 | Active |  |
| Cc1oc2ccc3c(C)cc(=O)oc3c2c1C | Active |  |
| Cc1ccc(C(=O)OCc2cc(=O)oc3cc4oc5ccccc5c4cc23)cc1 | 313.1% | 3 |
| Cc1oc2cc3oc(=O)ccc3cc2c1C | Active |  |
| Cc1coc2cc3oc(=O)cc(C)c3cc12 | Active |  |
| Cc1coc2ccc3ccc(=O)oc3c12 | Active |  |
| O=c1ccc2cc3c(-c4ccccc4)coc3cc2o1 | Active |  |
| O=c1ccc2ccc3occc3c2o1 | Active |  |
| Cc1cc(=O)oc2cc3oc4c(c3cc12)CCCC4 | Active |  |
| Cc1cc(=O)oc2c1ccc1occc12 | Active |  |
| Cc1cc(=O)oc2cc3occ(-c4ccccc4)c3cc12 | Active |  |
| Cc1coc2cc3oc(=O)ccc3cc12 | Active |  |
| Cc1oc2cc3oc(=O)cc(C)c3cc2c1C | Active |  |
| Cc1ccccc1/N=C/c1cc(=O)oc2cc3oc4ccccc4c3cc12 | 350.5% | 3 |
| O=c1ccc2ccc3oc4c(c3c2o1)CCCC4 | Active |  |
| COc1c2occc2cc2ccc(=O)oc12 [METHOXSALEN] | 114.5% |  |
| O=c1ccc2cc3c4c(oc3cc2o1)CCCC4 | Active |  |
